Source: PubChem BioAssay
Ecoli tolC = growth inhibitors of E. coli BW25113 tolC mutant | OD615 | growth inhibition, % at 10 µM (by protocol) | 2.2% of 65,000 active | AID 573;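 active = growth inhibition at or above a cutoff equal to the mean over every tested compound plus 3 SD, cut at about 60% in these data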;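 note: growth measured after 20 h incubation at 37 °C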
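Test system – E. coli BW25113 ΔtolC::kan, tolC deletion mutant strain · Detection – OD at 615 nm · Buffer or medium – LB with kanamycin 50 µg/mL · Times – 20 h compound exposure of bacteria at 37 °C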
PostGolgi ctrl = yeast control strain growth, post-Golgi counter-screen | 5% of 98,000 active | inhibition, % at 10 µM | efflux-deficient yeast background strain, growth absorbance A615, 16 h | AID 738
PostGolgi yeast = growth inhibition of a yeast mutant, post-Golgi transport screen | post-Golgi transport phenotypic cell assay | inhibition, % at 10 µM | 0.9% of 98,000 active;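 note: yeast cells grown in 1536-well plates; yeast grown about 18 h at 30C before absorbance read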
Cav32 inh = inhibitors of human Cav3.2 T-type calcium channel | O95180 | Cav3.2-expressing cells, Fluo-4 calcium fluorescence FDSS; active compounds read low | 4% of 100,000 active | AID 449739 | B-score at 10 µM;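 active = single-dose well whose peak fluorescence ratio is a statistical outlier from its plate by either plate-standardised score or position-corrected B-score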
Target sequence (O95180 whole entry, looked up): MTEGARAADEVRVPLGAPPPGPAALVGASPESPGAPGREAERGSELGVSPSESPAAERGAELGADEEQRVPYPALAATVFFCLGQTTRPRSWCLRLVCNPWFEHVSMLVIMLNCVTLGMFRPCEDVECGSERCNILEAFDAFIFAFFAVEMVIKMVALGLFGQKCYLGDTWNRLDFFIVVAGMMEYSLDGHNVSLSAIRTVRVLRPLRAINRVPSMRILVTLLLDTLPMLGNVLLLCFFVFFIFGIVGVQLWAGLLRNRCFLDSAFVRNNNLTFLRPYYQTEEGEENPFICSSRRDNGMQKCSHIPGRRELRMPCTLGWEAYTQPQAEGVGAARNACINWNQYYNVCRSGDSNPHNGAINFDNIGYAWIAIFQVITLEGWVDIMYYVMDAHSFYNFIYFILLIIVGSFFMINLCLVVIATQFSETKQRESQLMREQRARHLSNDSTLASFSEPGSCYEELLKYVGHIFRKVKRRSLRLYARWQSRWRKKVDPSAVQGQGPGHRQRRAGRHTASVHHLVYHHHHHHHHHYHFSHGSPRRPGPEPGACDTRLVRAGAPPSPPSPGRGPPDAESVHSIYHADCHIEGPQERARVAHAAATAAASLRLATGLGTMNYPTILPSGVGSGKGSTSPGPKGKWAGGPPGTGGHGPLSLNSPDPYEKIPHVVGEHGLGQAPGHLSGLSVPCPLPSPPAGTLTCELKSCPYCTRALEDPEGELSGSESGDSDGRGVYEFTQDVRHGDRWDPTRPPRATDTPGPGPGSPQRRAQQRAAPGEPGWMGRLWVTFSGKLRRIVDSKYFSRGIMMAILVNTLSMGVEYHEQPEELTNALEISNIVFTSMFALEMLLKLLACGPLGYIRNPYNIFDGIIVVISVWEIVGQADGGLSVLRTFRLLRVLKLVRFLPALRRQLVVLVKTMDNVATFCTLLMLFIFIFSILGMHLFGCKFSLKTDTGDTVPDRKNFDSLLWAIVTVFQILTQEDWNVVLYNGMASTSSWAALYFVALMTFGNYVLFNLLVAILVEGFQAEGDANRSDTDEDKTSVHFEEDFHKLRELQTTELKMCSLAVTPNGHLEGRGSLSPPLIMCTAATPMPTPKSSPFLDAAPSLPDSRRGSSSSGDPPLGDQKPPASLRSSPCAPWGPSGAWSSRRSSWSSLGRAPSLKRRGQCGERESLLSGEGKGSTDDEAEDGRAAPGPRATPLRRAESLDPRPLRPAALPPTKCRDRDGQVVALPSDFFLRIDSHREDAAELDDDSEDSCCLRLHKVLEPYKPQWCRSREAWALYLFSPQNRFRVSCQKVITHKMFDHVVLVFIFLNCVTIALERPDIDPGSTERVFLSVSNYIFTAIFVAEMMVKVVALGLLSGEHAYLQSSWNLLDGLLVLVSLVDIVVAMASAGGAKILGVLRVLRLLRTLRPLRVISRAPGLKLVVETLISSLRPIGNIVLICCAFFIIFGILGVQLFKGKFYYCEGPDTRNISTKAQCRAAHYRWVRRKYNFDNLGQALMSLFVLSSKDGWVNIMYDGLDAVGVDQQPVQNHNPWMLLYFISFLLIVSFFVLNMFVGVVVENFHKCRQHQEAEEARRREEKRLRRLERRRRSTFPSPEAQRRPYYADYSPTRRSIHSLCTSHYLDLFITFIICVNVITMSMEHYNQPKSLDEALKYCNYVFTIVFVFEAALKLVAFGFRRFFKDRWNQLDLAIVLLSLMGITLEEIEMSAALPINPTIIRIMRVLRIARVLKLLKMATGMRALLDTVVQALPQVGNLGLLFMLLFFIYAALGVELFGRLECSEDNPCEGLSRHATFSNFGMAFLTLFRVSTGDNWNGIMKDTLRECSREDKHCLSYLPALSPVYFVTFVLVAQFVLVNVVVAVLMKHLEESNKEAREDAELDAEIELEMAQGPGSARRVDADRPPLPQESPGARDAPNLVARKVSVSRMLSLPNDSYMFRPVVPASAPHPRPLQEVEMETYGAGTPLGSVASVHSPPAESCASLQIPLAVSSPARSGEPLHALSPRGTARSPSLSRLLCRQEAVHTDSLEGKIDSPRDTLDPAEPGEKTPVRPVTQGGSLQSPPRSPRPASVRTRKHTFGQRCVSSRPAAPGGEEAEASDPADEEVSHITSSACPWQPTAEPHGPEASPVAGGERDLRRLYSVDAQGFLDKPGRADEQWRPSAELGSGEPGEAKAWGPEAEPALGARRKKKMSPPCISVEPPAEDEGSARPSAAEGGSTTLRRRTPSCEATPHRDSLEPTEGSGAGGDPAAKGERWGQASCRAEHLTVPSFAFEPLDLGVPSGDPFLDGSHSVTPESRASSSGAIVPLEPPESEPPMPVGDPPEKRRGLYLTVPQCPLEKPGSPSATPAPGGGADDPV
Ecoli WT expand = E. coli BW25113 growth inhibition, expanded screen; AID 710; 0.15% of 98,000 active; OD600 absorbance; growth inhibition, % at 100 µM;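 active = growth inhibition above about 50% at one test dose, limit read from the data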;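 note: growth measured after 20 h incubation at 37 °C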
* hit, by the source's call. The list is not random: actives were taken first. Their share in the collection is about 8.4%. Cut-off read from the data, not from the text of the source, unless noted: active = inhibition above about 30%; inactive = the rest.

CN=C1SC(CC(=O)Nc2ccccc2F)C(=O)N1C (stereo not drawn) was read as Ecoli tolC -9, PostGolgi ctrl -2, PostGolgi yeast -6, Cav32 inh 1.2 and Ecoli WT expand -3.
For Cc1ccc(Nc2nc(N)nc(CN3CCN(c4ccccc4F)CC3)n2)cc1 the results were Ecoli tolC 13, PostGolgi ctrl 8, PostGolgi yeast 6, Cav32 inh -5.3* and Ecoli WT expand 2.
`COc1ccc(-c2csc(NC(=O)CC(C)C)n2)cc1` gave Cav32 inh -1.5.
For CCc1ccc2nc(N3C(=O)C(O)=C(C(=O)c4ccco4)C3c3cccs3)sc2c1 (stereo not drawn) the results were PostGolgi ctrl 36*, PostGolgi yeast -3, Cav32 inh -4.3* and Ecoli WT expand -14.
For CCn1nnc(-c2ccccc2NS(=O)(=O)c2ccc(S(=O)(=O)N(C)C3CCCCC3)cc2)n1 the results were PostGolgi ctrl 7, PostGolgi yeast 1, Cav32 inh -0.42 and Ecoli WT expand -21.
For Cc1nc2sc3c(c2c(=O)o1)CCCC3 the results were Ecoli tolC -3, PostGolgi ctrl 0, PostGolgi yeast 10, Cav32 inh 0.033 and Ecoli WT expand 11.
`CCN1CCN(Cc2nc3c(c(=O)n(C)c(=O)n3C)n2Cc2ccccc2Cl)CC1` gave Ecoli tolC -3, PostGolgi ctrl 31*, PostGolgi yeast 3, Cav32 inh 1.5 and Ecoli WT expand 3.
Screening COc1ccccc1CN(Cc1nc2ccccc2c(=O)[nH]1)C(=O)Nc1cccc(C)c1 returned PostGolgi ctrl 20, PostGolgi yeast -2, Cav32 inh -2.8 and Ecoli WT expand -8.
CC(C)N1C(=O)CCC1C(=O)N1CCCc2ccccc21 (stereo not drawn) was read as Ecoli tolC -16, PostGolgi ctrl 1, PostGolgi yeast 6, Cav32 inh -0.71 and Ecoli WT expand -1.
`COc1ccc(S(=O)(=O)N2CCOCC2)cc1Cl` gave PostGolgi ctrl 1, PostGolgi yeast -7, Cav32 inh -0.21 and Ecoli WT expand -14.
CN(C)c1ccc(/C=C/C(O)=C2/C(=O)N(C)C3(C)CC2c2ccccc2O3)cc1 (stereo not drawn) was read as Ecoli tolC 23, PostGolgi ctrl 7, PostGolgi yeast 8, Cav32 inh -6.2* and Ecoli WT expand -7.
Cc1cc(N2CCN(C3CCCCC3)CC2)n2nc(C)nc2n1 was read as Ecoli tolC -6.
For Clc1ccc(CSc2nnc(-c3c[nH]c4ccccc34)o2)cc1 the results were PostGolgi ctrl 27, PostGolgi yeast -8, Cav32 inh 0.56 and Ecoli WT expand -3.
`O=C(Nc1ccccc1-c1nnc(SCc2ccccc2)o1)c1ccccc1` gave PostGolgi ctrl 18, PostGolgi yeast 9, Cav32 inh -5.8* and Ecoli WT expand -32.
Cc1c(/C=N/NC(=O)c2ccc3c(c2)OCO3)cnn1C was read as PostGolgi ctrl 6, PostGolgi yeast 4, Cav32 inh 0.081 and Ecoli WT expand 0.
COc1ccccc1NC(=O)Cn1cnc2c(cnn2-c2ccc(C)c(C)c2)c1=O was read as Ecoli tolC 7, PostGolgi ctrl 14, PostGolgi yeast 3 and Ecoli WT expand -6.
Screening CC(Oc1ccccc1)c1ccnn1S(=O)(=O)c1ccccc1 (stereo not drawn) returned PostGolgi ctrl 16, PostGolgi yeast 4, Cav32 inh -6.4* and Ecoli WT expand 7.
Screening Cc1ccc(OCCCCn2cnc3ccccc32)c(C)c1 returned PostGolgi ctrl 32*, PostGolgi yeast -4, Cav32 inh -2.6 and Ecoli WT expand 9.
Screening Nc1nc2sc3c(c2c(=O)s1)CCCC3 returned Ecoli tolC 48, PostGolgi ctrl 39*, PostGolgi yeast -1, Cav32 inh -0.78 and Ecoli WT expand 3.
For CCOC(=O)c1oc2ccc3c(c2c1C)C(=O)CC1(CCN(C(=O)OCC)CC1)O3 the results were Ecoli tolC 52, PostGolgi ctrl 35*, PostGolgi yeast -7, Cav32 inh 0.54 and Ecoli WT expand -10.
CCOC(=O)c1cccc(NC(=O)CSc2nnc(COc3ccccc3)n2CC)c1 was read as Ecoli tolC 16, PostGolgi ctrl 17, PostGolgi yeast -19, Cav32 inh -6.1* and Ecoli WT expand -6.
For CCC(C)NC(=O)C1CCN(S(=O)(=O)CC)CC1 (stereo not drawn) the results were Ecoli tolC -14, PostGolgi ctrl 6, PostGolgi yeast 4, Cav32 inh 1.4 and Ecoli WT expand 8.
For CCOC(=O)N1CCC(N2C(=O)c3ccccc3C2Nc2ccc(Cl)cn2)CC1 (stereo not drawn) the results were Ecoli tolC 9, PostGolgi ctrl 21, PostGolgi yeast -7, Cav32 inh -2.1 and Ecoli WT expand 0.
For CCOc1ccc(NC(=O)C2=C(C)C(=O)OC23CCC(C)CC3)cc1 (stereo not drawn) the results were PostGolgi ctrl 3, PostGolgi yeast -2, Cav32 inh -2.9 and Ecoli WT expand 3.
`CN(C)S(=O)(=O)N(CC(=O)Nc1ccccc1)c1ccccc1` gave Cav32 inh -0.28.
Screening CCCCSc1nc2c(c(C(F)(F)F)c1C#N)CCC2 returned PostGolgi ctrl 5, PostGolgi yeast -3, Cav32 inh -0.34 and Ecoli WT expand 2.
COc1cccc(-c2nc(CS(=O)(=O)CC(=O)N3CCc4ccccc4C3)c(C)o2)c1 was read as Ecoli tolC 0, PostGolgi ctrl 9, PostGolgi yeast 0, Cav32 inh -4.8* and Ecoli WT expand 2.
For COCCn1c(SCc2ccc(C(=O)OC)o2)nc2cc(Cl)ccc2c1=O the results were Ecoli tolC 40, PostGolgi ctrl 25, PostGolgi yeast -12, Cav32 inh -3.9* and Ecoli WT expand -27.
Screening CN(C(=O)c1ccc2c(c1)C(=O)N(CCC1=CCCCC1)C2=O)C1CCCCC1 returned PostGolgi ctrl 34*, PostGolgi yeast -1, Cav32 inh -6.1* and Ecoli WT expand -5.
Screening CC1(C)Cc2ccccc2-c2nnc(SCC(=O)N3CCN(c4ccccc4)CC3)n21 returned Ecoli tolC 20, PostGolgi ctrl 14, PostGolgi yeast 2, Cav32 inh -0.85 and Ecoli WT expand -4.
`CC1=C(C(=O)OC(C)C)C(c2ccccn2)n2ncnc2N1` (stereo not drawn) gave Ecoli tolC -11, PostGolgi ctrl 33*, PostGolgi yeast -1, Cav32 inh 0.43 and Ecoli WT expand -3.
Screening Cc1ccc2c(CC(=O)N3CCN(S(=O)(=O)c4ccc5c(c4)OCCO5)CC3)coc2c1 returned Ecoli tolC 19, PostGolgi ctrl 24, PostGolgi yeast 9, Cav32 inh -5.6* and Ecoli WT expand -6.
For Cc1ccc(CNc2cc(-c3nn4c(C)nnc4s3)ccc2C)s1 the results were Ecoli tolC 7, PostGolgi ctrl 32*, PostGolgi yeast 8, Cav32 inh -2.1 and Ecoli WT expand -7.
`Cc1ccc(C)c(S(=O)(=O)C(C#N)c2nc3ccccc3nc2N2CC(C)OC(C)C2)c1` (stereo not drawn) gave Ecoli tolC 58, PostGolgi ctrl 11, PostGolgi yeast -2, Cav32 inh -5.7* and Ecoli WT expand -19.
For Cc1cccnc1NC(=O)Nc1cccc(C(F)(F)F)c1 the results were Ecoli tolC -10, PostGolgi ctrl 7, PostGolgi yeast -4, Cav32 inh -0.35 and Ecoli WT expand -6.
